Source: ChEMBL document CHEMBL2040714, “Synthesis of methylated quercetin derivatives and their reversal activities on P-gp- and BCRP-mediated multidrug resistance tumour cells” (Eur J Med Chem, 2012)

Biological target: T1, Broad substrate specificity ATP-binding cassette transporter ABCG2 (Homo sapiens, UniProt Q9UNQ0)
T1 sequence (Q9UNQ0 whole entry): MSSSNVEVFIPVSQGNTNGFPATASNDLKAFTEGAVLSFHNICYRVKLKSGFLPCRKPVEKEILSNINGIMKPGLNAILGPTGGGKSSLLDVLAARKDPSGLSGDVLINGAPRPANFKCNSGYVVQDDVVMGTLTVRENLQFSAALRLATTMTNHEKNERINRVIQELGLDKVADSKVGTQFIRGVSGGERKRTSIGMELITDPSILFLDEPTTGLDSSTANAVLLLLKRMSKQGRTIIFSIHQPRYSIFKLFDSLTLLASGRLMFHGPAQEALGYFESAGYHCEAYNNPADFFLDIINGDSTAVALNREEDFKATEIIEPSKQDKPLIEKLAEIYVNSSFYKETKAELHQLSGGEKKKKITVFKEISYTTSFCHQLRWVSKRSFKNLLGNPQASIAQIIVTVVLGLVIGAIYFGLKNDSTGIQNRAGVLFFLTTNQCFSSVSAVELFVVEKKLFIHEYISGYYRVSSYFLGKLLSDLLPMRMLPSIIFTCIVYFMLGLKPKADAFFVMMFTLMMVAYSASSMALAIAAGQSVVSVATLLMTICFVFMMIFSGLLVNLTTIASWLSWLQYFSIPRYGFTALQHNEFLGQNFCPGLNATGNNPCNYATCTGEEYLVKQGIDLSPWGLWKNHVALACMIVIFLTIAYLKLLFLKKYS
Experiment: Reversal of BCRP-mediated drug resistant in human HEK293/R2 cells assessed as potentiation of topotecan-induced cytotoxicity at 1 uM after 5 days by MTS assay
Format: cell-based
Conditions: hek293/r2, 120 h

Row | SMILES | fold change (FC)
1 | C[C@@H]1O[C@@H](OC[C@H]2O[C@@H](Oc3c(-c4ccc(O)c(O)c4)oc4cc(O)cc(O)c4c3=O)[C@H](O)[C@@H](O)[C@@H]2O)[C@H](O)[C@H](O)[C@H]1O [RUTIN] | 1.3
2 | COc1cc(OC)c2c(=O)c(OCCOC(=O)c3cc(OC)c(OC)c(OC)c3)c(-c3ccc(OC)c(OC)c3)oc2c1 | 4.7
3 | COc1cc(OC)c2c(=O)c(O)c(-c3ccc(OC)c(OC)c3)oc2c1 | 3.3
4 | COc1ccc(C(=O)OCCOc2c(-c3ccc(OC)c(OC)c3)oc3cc(OC)cc(OC)c3c2=O)cc1 | 12.1
5 | COc1cc(OC)c2c(=O)c(OCCO)c(-c3ccc(OC)c(OC)c3)oc2c1 | 3.9
6 | COc1cc(OC)c2c(=O)c(OCC(=O)c3ccc(OC)c(OC)c3)c(-c3ccc(OC)c(OC)c3)oc2c1 | 1.4
7 | COc1cc(OC)c2c(=O)c(OCCOC(=O)/C=C/c3cc(OC)c(OC)c(OC)c3)c(-c3ccc(OC)c(OC)c3)oc2c1 | 14
8 | COc1cc(OC)c2c(=O)c(OCc3cc(OC)c(OC)c(OC)c3)c(-c3ccc(OC)c(OC)c3)oc2c1 | 11.3
9 | COc1cc(OC)c2c(=O)c(OC)c(-c3ccc(OC)c(OC)c3)oc2c1 | 8.7

System: not listed separately
Experiment: Cytotoxicity against multidrug resistant human LCC6MDR cells after 5 days by MTS assay
Conditions: 120 h

Row | SMILES | IC50 [µM]
10 | C[C@@H]1O[C@@H](OC[C@H]2O[C@@H](Oc3c(-c4ccc(O)c(O)c4)oc4cc(O)cc(O)c4c3=O)[C@H](O)[C@@H](O)[C@@H]2O)[C@H](O)[C@H](O)[C@H]1O [RUTIN] | > 100
11 | COc1cc(OC)c2c(=O)c(OCCOC(=O)c3cc(OC)c(OC)c(OC)c3)c(-c3ccc(OC)c(OC)c3)oc2c1 | > 100
12 | COc1cc(OC)c2c(=O)c(O)c(-c3ccc(OC)c(OC)c3)oc2c1 | > 100
13 | COc1ccc(C(=O)OCCOc2c(-c3ccc(OC)c(OC)c3)oc3cc(OC)cc(OC)c3c2=O)cc1 | > 100
14 | COc1cc(OC)c2c(=O)c(OCCO)c(-c3ccc(OC)c(OC)c3)oc2c1 | > 100
15 | COc1cc(OC)c2c(=O)c(OCC(=O)c3ccc(OC)c(OC)c3)c(-c3ccc(OC)c(OC)c3)oc2c1 | > 100
16 | COc1cc(OC)c2c(=O)c(OCCOC(=O)/C=C/c3cc(OC)c(OC)c(OC)c3)c(-c3ccc(OC)c(OC)c3)oc2c1 | > 100
17 | COc1cc(OC)c2c(=O)c(OCc3cc(OC)c(OC)c(OC)c3)c(-c3ccc(OC)c(OC)c3)oc2c1 | 46.6
18 | COc1cc(OC)c2c(=O)c(OC)c(-c3ccc(OC)c(OC)c3)oc2c1 | > 100

Biological target: Multidrug resistance-associated protein 1 (Homo sapiens, UniProt P33527)
Experiment: Reversal of MRP1-mediated drug resistant in human 2008/MRP1 cells assessed as potentiation of doxorubicin-induced cytotoxicity at 1 uM after 5 days by MTS assay
Format: cell-based
Conditions: 2008/mrp1, 120 h

Sequence of Multidrug resistance-associated protein 1 (P33527 whole entry): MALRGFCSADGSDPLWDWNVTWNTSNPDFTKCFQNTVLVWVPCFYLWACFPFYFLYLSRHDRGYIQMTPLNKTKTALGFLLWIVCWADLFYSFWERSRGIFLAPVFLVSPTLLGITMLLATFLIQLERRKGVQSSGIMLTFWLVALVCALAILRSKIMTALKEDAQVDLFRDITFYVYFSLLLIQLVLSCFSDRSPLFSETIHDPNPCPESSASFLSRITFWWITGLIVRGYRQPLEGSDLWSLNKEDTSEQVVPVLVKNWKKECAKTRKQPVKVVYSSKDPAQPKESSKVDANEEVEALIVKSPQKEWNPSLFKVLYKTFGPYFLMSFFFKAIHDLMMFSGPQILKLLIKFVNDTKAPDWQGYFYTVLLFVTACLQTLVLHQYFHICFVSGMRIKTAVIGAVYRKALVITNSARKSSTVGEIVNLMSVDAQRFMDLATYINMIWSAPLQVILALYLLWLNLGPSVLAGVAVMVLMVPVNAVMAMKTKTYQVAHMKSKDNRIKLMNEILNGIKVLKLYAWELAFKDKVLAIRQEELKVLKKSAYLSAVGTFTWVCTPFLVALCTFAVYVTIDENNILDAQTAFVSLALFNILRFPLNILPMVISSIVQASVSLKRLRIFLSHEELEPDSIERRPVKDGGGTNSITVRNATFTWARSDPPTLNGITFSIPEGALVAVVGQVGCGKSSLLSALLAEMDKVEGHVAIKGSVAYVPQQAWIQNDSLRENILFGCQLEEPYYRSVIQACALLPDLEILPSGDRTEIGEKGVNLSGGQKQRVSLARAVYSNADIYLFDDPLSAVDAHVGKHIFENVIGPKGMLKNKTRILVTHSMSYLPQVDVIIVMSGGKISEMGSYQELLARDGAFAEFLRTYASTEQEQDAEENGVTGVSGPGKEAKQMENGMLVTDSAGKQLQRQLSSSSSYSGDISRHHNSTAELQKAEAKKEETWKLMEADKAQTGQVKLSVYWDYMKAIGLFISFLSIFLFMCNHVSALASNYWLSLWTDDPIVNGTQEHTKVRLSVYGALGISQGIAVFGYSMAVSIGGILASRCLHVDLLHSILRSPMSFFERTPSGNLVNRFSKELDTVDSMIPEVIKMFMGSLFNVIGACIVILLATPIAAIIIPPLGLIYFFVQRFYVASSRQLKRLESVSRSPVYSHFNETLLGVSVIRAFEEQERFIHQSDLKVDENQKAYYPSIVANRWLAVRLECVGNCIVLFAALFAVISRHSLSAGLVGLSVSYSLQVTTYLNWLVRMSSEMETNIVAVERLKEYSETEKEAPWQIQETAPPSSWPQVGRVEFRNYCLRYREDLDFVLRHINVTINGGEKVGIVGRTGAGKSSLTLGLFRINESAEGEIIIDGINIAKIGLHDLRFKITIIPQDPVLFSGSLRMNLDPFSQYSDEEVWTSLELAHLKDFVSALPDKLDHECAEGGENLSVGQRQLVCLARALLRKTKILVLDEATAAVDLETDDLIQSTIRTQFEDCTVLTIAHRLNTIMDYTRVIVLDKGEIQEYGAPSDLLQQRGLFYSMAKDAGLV

Row | SMILES | fold change (FC)
19 | C[C@@H]1O[C@@H](OC[C@H]2O[C@@H](Oc3c(-c4ccc(O)c(O)c4)oc4cc(O)cc(O)c4c3=O)[C@H](O)[C@@H](O)[C@@H]2O)[C@H](O)[C@H](O)[C@H]1O [RUTIN] | 1.2
20 | COc1cc(OC)c2c(=O)c(OCCOC(=O)c3cc(OC)c(OC)c(OC)c3)c(-c3ccc(OC)c(OC)c3)oc2c1 | 1.1
21 | COc1cc(OC)c2c(=O)c(O)c(-c3ccc(OC)c(OC)c3)oc2c1 | 0.7
22 | COc1ccc(C(=O)OCCOc2c(-c3ccc(OC)c(OC)c3)oc3cc(OC)cc(OC)c3c2=O)cc1 | 1.5
23 | COc1cc(OC)c2c(=O)c(OCCO)c(-c3ccc(OC)c(OC)c3)oc2c1 | 0.8
24 | COc1cc(OC)c2c(=O)c(OCC(=O)c3ccc(OC)c(OC)c3)c(-c3ccc(OC)c(OC)c3)oc2c1 | 0.9
25 | COc1cc(OC)c2c(=O)c(OCCOC(=O)/C=C/c3cc(OC)c(OC)c(OC)c3)c(-c3ccc(OC)c(OC)c3)oc2c1 | 1.5
26 | COc1cc(OC)c2c(=O)c(OCc3cc(OC)c(OC)c(OC)c3)c(-c3ccc(OC)c(OC)c3)oc2c1 | 1.2
27 | COc1cc(OC)c2c(=O)c(OC)c(-c3ccc(OC)c(OC)c3)oc2c1 | 0.8

Biological target: T1, Broad substrate specificity ATP-binding cassette transporter ABCG2
Experiment: Reversal of BCRP-mediated drug resistant in human MCF7-MX100 cells assessed as potentiation of topotecan-induced cytotoxicity at 1 uM after 5 days by MTS assay
Format: cell-based
Conditions: mcf7-mx100, 120 h

Row | SMILES | fold change (FC)
28 | C[C@@H]1O[C@@H](OC[C@H]2O[C@@H](Oc3c(-c4ccc(O)c(O)c4)oc4cc(O)cc(O)c4c3=O)[C@H](O)[C@@H](O)[C@@H]2O)[C@H](O)[C@H](O)[C@H]1O [RUTIN] | 4.3
29 | COc1cc(OC)c2c(=O)c(OCCOC(=O)c3cc(OC)c(OC)c(OC)c3)c(-c3ccc(OC)c(OC)c3)oc2c1 | 2
30 | COc1cc(OC)c2c(=O)c(O)c(-c3ccc(OC)c(OC)c3)oc2c1 | 6
31 | COc1ccc(C(=O)OCCOc2c(-c3ccc(OC)c(OC)c3)oc3cc(OC)cc(OC)c3c2=O)cc1 | 7.3
32 | COc1cc(OC)c2c(=O)c(OCCO)c(-c3ccc(OC)c(OC)c3)oc2c1 | 1.5
33 | COc1cc(OC)c2c(=O)c(OCC(=O)c3ccc(OC)c(OC)c3)c(-c3ccc(OC)c(OC)c3)oc2c1 | 1.4
34 | COc1cc(OC)c2c(=O)c(OCCOC(=O)/C=C/c3cc(OC)c(OC)c(OC)c3)c(-c3ccc(OC)c(OC)c3)oc2c1 | 9.1
35 | COc1cc(OC)c2c(=O)c(OCc3cc(OC)c(OC)c(OC)c3)c(-c3ccc(OC)c(OC)c3)oc2c1 | 4.7
36 | COc1cc(OC)c2c(=O)c(OC)c(-c3ccc(OC)c(OC)c3)oc2c1 | 7.9

System: L929
Experiment: Cytotoxicity against mouse L929 cells after 5 days by MTS assay
Format: cell-based
Conditions: L929, 120 h
Procedure, shortened: (§1)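 Cells seeded in 96-well plates (6000/well for LCC6 and LCC6MDR) and exposed to a range of derivative concentrations, dissolved in DMSO at no more than 1% final, for 5 days at 37 °C. Viability read by MTS; IC50 taken from dose–response curves. Three repeats, mean ± SEM. LCC6 lines grown in DMEM with 10% heat-inactivated FBS; L929 is a mouse fibroblast line.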

Row | SMILES | IC50 [µM]
37 | C[C@@H]1O[C@@H](OC[C@H]2O[C@@H](Oc3c(-c4ccc(O)c(O)c4)oc4cc(O)cc(O)c4c3=O)[C@H](O)[C@@H](O)[C@@H]2O)[C@H](O)[C@H](O)[C@H]1O [RUTIN] | > 100
38 | COc1cc(OC)c2c(=O)c(OCCOC(=O)c3cc(OC)c(OC)c(OC)c3)c(-c3ccc(OC)c(OC)c3)oc2c1 | > 100
39 | COc1cc(OC)c2c(=O)c(O)c(-c3ccc(OC)c(OC)c3)oc2c1 | > 100
40 | COc1ccc(C(=O)OCCOc2c(-c3ccc(OC)c(OC)c3)oc3cc(OC)cc(OC)c3c2=O)cc1 | > 100
41 | COc1cc(OC)c2c(=O)c(OCCO)c(-c3ccc(OC)c(OC)c3)oc2c1 | > 100
42 | COc1cc(OC)c2c(=O)c(OCC(=O)c3ccc(OC)c(OC)c3)c(-c3ccc(OC)c(OC)c3)oc2c1 | > 100
43 | COc1cc(OC)c2c(=O)c(OCCOC(=O)/C=C/c3cc(OC)c(OC)c(OC)c3)c(-c3ccc(OC)c(OC)c3)oc2c1 | > 100
44 | COc1cc(OC)c2c(=O)c(OCc3cc(OC)c(OC)c(OC)c3)c(-c3ccc(OC)c(OC)c3)oc2c1 | 17.6
45 | COc1cc(OC)c2c(=O)c(OC)c(-c3ccc(OC)c(OC)c3)oc2c1 | > 100

System: not listed separately
Experiment: Cytotoxicity against human LCC-6 cells after 5 days by MTS assay
Format: cell-based
Conditions: LCC-6, 120 h
Procedure, shortened: as §1

Row | SMILES | IC50 [µM]
46 | C[C@@H]1O[C@@H](OC[C@H]2O[C@@H](Oc3c(-c4ccc(O)c(O)c4)oc4cc(O)cc(O)c4c3=O)[C@H](O)[C@@H](O)[C@@H]2O)[C@H](O)[C@H](O)[C@H]1O [RUTIN] | > 100
47 | COc1cc(OC)c2c(=O)c(OCCOC(=O)c3cc(OC)c(OC)c(OC)c3)c(-c3ccc(OC)c(OC)c3)oc2c1 | > 100
48 | COc1cc(OC)c2c(=O)c(O)c(-c3ccc(OC)c(OC)c3)oc2c1 | > 100
49 | COc1ccc(C(=O)OCCOc2c(-c3ccc(OC)c(OC)c3)oc3cc(OC)cc(OC)c3c2=O)cc1 | > 100
50 | COc1cc(OC)c2c(=O)c(OCCO)c(-c3ccc(OC)c(OC)c3)oc2c1 | > 100
51 | COc1cc(OC)c2c(=O)c(OCC(=O)c3ccc(OC)c(OC)c3)c(-c3ccc(OC)c(OC)c3)oc2c1 | > 100
52 | COc1cc(OC)c2c(=O)c(OCCOC(=O)/C=C/c3cc(OC)c(OC)c(OC)c3)c(-c3ccc(OC)c(OC)c3)oc2c1 | > 100
53 | COc1cc(OC)c2c(=O)c(OCc3cc(OC)c(OC)c(OC)c3)c(-c3ccc(OC)c(OC)c3)oc2c1 | 14.5
54 | COc1cc(OC)c2c(=O)c(OC)c(-c3ccc(OC)c(OC)c3)oc2c1 | > 100

Organism: Homo sapiens
Experiment: Reversal of p-glycoprotein-mediated drug resistant in human LCC-6/MDR cells assessed as potentiation of paclitaxel-induced cytotoxicity at 1 uM after 5 days by MTS assay
Format: cell-based
Conditions: not given
Procedure, shortened: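 LCC6MDR cells (6000/well, DMEM with 10% FBS) given paclitaxel over a range of doses, with or without 1 μM modulator, for 5 days at 37 °C; MTS read-out. IC50 from dose–response curves, and RF = IC50 without / IC50 with 1.0 μM modulator. N = 2–4 independent experiments, mean ± SEM.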

Row | SMILES | fold change (FC)
55 | C[C@@H]1O[C@@H](OC[C@H]2O[C@@H](Oc3c(-c4ccc(O)c(O)c4)oc4cc(O)cc(O)c4c3=O)[C@H](O)[C@@H](O)[C@@H]2O)[C@H](O)[C@H](O)[C@H]1O [RUTIN] | 0.9
56 | COc1cc(OC)c2c(=O)c(OCCOC(=O)c3cc(OC)c(OC)c(OC)c3)c(-c3ccc(OC)c(OC)c3)oc2c1 | 3.2
57 | COc1cc(OC)c2c(=O)c(O)c(-c3ccc(OC)c(OC)c3)oc2c1 | 1.7
58 | COc1ccc(C(=O)OCCOc2c(-c3ccc(OC)c(OC)c3)oc3cc(OC)cc(OC)c3c2=O)cc1 | 11.3
59 | COc1cc(OC)c2c(=O)c(OCCO)c(-c3ccc(OC)c(OC)c3)oc2c1 | 1.4
60 | COc1cc(OC)c2c(=O)c(OCC(=O)c3ccc(OC)c(OC)c3)c(-c3ccc(OC)c(OC)c3)oc2c1 | 1.3
61 | COc1cc(OC)c2c(=O)c(OCCOC(=O)/C=C/c3cc(OC)c(OC)c(OC)c3)c(-c3ccc(OC)c(OC)c3)oc2c1 | 6
62 | COc1cc(OC)c2c(=O)c(OCc3cc(OC)c(OC)c(OC)c3)c(-c3ccc(OC)c(OC)c3)oc2c1 | 9.6
63 | COc1cc(OC)c2c(=O)c(OC)c(-c3ccc(OC)c(OC)c3)oc2c1 | 1.9
